The subject of one data set is Prostatic carcinoma cell. In words: Antiproliferative activity against human prostate cancer cells assessed as reduction in cell viability after 24 hrs by resazurin dye based assay. The data set is classed as functional. Summed up: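 LNCaP (PSA-expressing) and PC3 (PSA-non-expressing) cells were co-treated with prodrug plus 1 μM CuSO4. Proliferation was read by resazurin assay at 24 h, and IC50 was derived.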
For orientation: Alamar Blue is a resazurin reagent that responds to reducing activity.

Data set [1] in a line: Cytotoxicity against human prostate epithelial cells assessed as reduction in cell viability after 24 hrs by resazurin dye based assay.
The target in data set [2] is T1, Prostate-specific antigen (Homo sapiens, UniProt P07288).
T1 sequence (P07288 whole entry): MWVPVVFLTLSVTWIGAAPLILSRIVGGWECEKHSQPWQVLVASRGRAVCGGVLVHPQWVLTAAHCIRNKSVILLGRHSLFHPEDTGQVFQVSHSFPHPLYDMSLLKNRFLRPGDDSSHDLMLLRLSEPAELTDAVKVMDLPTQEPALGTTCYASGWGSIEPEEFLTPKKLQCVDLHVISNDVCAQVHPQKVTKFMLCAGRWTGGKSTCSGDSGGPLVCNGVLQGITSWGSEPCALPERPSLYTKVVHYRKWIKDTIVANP
In words: Prodrug activation assessed as PSA-mediated (unknown origin) [4-[[(2S)-2-[[(2R)-2-amino-3-hydroxy-propanoyl]amino]-4-methyl-pentanoyl]amino]phenyl]methyl N,N-diethylcarbamodithioate metabolite formation in presence of CuSO4 by LC-MS analysis. In kind it is ADME. Summed up:
(§1)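 Prodrug was incubated with 20 μg/mL PSA enzyme and sampled from 5 min to 48 h. Samples were analysed by HPLC at 254 nm, and products were assigned by mass spectrometry (m/z).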

Data set [3] has as its target T1, Prostate-specific antigen. In words: Prodrug activation assessed as PSA-mediated (unknown origin) Cu(diethyldithiocarbamate)2 complex formation in presence of CuSO4 by LC-MS analysis. The data set is classed as ADME. Summed up: as §1
The target of data set [4] is T1, Prostate-specific antigen. The experiment in a line: Prodrug activation assessed as PSA-mediated (unknown origin) compound cleavage measured up to 8 hrs by HPLC analysis. Summed up:
(§2)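 Prodrug incubated with 20 μg/mL PSA enzyme; samples taken at 5 min, 1 h, 2 h, 4 h, 8 h, 24 h and 48 h. Monitored by HPLC at 254 nm as percent prodrug remaining. Cleavage product identity confirmed by mass spectrometry.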

Data set [5] addresses T1, Prostate-specific antigen. In words: Prodrug activation assessed as PSA-mediated (unknown origin) 4-((R)-2-((R)-2-amino-3-hydroxypropanamido)-4-methylpentanamido)benzyl diethyl-carbamodithioate metabolite formation by HPLC analysis. The data set is classed as ADME. Summed up:
as §2

Data set [6] deals with T1, Prostate-specific antigen. In words: Prodrug activation assessed as PSA-mediated (unknown origin) diethyldithiocarbamate formation in presence of leucine aminopeptidase by LC-MS analysis. In kind it is ADME.
For data set [7], the target named is T1, Prostate-specific antigen. The experiment in a line: Prodrug activation assessed as PSA-mediated (unknown origin) Cu(diethyldithiocarbamate)2 complex formation in presence of leucine aminopeptidase and CuSO4 after 14.5 mins by LC-MS analysis. The data set is classed as ADME.
For data set [8], the target named is T1, Prostate-specific antigen. In words: Prodrug activation in human LNCAP cell lysates assessed as PSA-mediated peptide cleavage measured up to 4 hrs by HPLC analysis. The data set is classed as subcellular, Lysate. The method in brief: (§3)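 Prodrug incubated with LNCaP or PC3 cell lysate. Cleavage followed over time by HPLC, with caffeine as reference, for up to 48 h.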

The nature of data set [9]: Prodrug activation in human PC3 cell lysate assessed as peptide cleavage measured up to 4 hrs by HPLC analysis. In kind it is subcellular. As to conditions: pc-3, 4 h. Summed up:
as §3

Data set [10] deals with T1, Prostate-specific antigen. The experiment in a line: Prodrug activation assessed as PSA-mediated (unknown origin) Leu-PAB-DT metabolite formation measured up to 48 hrs by HPLC analysis. The data set is classed as ADME. Summed up:
as §2

Data set [11] deals with T2, Prostate-specific antigen (PSA) (Homo sapiens, UniProt P07288).
T2 sequence (P07288 whole entry): T1 sequence (P07288 whole entry)
In words: Stability assessed as PSA-mediated (unknown origin) compound cleavage by measuring parent compound remaining after 48 hrs by HPLC analysis. In kind it is ADME. As to conditions: prostate-specific antigen (PSA) enzyme, read-out: Stability. The method in brief: as §2

A short description of data set [12]: Prodrug activation in human PC3 cell lysate assessed as peptide cleavage measured up to 48 hrs by HPLC analysis. The data set is classed as subcellular. As to conditions: pc-3, 48 h. The method in brief: as §3

Residues, ends and D or L forms follow the SMILES beside them. *: point of attachment. X1 = CCN(CC)C(=S)SCc1ccc(N*)cc1

On to `CCN(CC)C(=S)SCc1ccc(NC(=O)CC[C@H](N)C(=O)O)cc1`, for which the figures for the IC50 (in the data set on Prostatic carcinoma cell; in data set [1]) were 0.8 µM and 15 µM, respectively.

In the case of `CCN(CC)C(=S)SCc1ccc(NC(=O)[C@H](CC(C)C)NC(=O)[C@H](CO)NC(=O)[C@H](Cc2ccc(O)cc2)NC(=O)[C@H](Cc2ccc(O)cc2)NC(=O)[C@H](CO)NC(=O)[C@H](CO)NC(=O)[C@H](CCCNC(=N)N)NC(=O)[C@H](N)CO)cc1`, the results for the Drug metabolism result in data set [2] and in data set [3] were “Metabolite_Detected” and “Metabolite_Notdetected”, respectively.

With `CCN(CC)C(=S)SCc1ccc(NC(=O)[C@H](CC(C)C)NC(=O)[C@H](CCC(N)=O)NC(=O)[C@H](CC(C)C)NC(=O)[C@H](CCCCN)NC(=O)[C@H](CO)NC(=O)[C@H](CO)NC(=O)[C@H](Cc2c[nH]cn2)NC(C)=O)cc1` (Ac-HSSKLQL-X1), the Drug metabolism is recorded as 100% in [4]; “Metabolite_Detected” in [5]; “Metabolite_Notdetected” in [6]; “Metabolite_Detected” in data set [7]; 100% in data set [8]; more than 50% in data set [9].

As to `CCN(CC)C(=S)SCc1ccc(NC(=O)[C@H](CC(C)C)NC(=O)[C@H](CO)NC(=O)[C@H](Cc2ccc(O)cc2)NC(=O)[C@H](Cc2ccc(O)cc2)NC(=O)[C@H](CO)NC(=O)[C@H](CO)NC(=O)[C@@H](N)CCCNC(=N)N)cc1` (H-RSSYYSL-X1), the Drug metabolism result was “Metabolite_Detected” in [10]; “Metabolite_Notdetected” in data set [6]; “Metabolite_Detected” in [7]; 100% in data set [8]; “Metabolite_Notdetected” in data set [12]. In addition, the remaining at 48 h in data set [11] turned out to be 30%.

As a reminder, the IC50 is the concentration needed to halve the response being measured.

Values taken from ChEMBL document CHEMBL4627365, “Dithiocarbamate prodrugs activated by prostate specific antigen to target prostate cancer” (Bioorg Med Chem Lett, 2020).
